MPTP inh: permeability transition pore inhibition; isolated mouse mitochondria, Ca2+ swelling absorbance, 30 min; inhibition, % at 10 µM; 1.4% of 360,000 active; AID 602449;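 active means inhibition of 50% or more, scaled per plate between neutral and stimulator controls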;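 further: 0% = DMSO wells given calcium and 100% = 1 mM EGTA wells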
TAAR1 antagonist: human TAAR1 antagonism; AID 624466; inhibition, % at 3 µM; CHO RD-HGA16 TAAR1, Fluo-8 calcium fluorescence, antagonist; Q96RJ0; 1.5% of 360,000 active;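 active means inhibition above a per-plate cutoff, the mean inhibition of test compounds on that plate plus 3 SD, cut at about 49% in these data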;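 further: 0% = DMSO plus EC80 beta-PEA response and 100% = DMSO alone without agonist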
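Test system – hTAAR1-expressing CHO RD-HGA16 cells, Gα16-coupled · Reagent – β-PEA at EC80 concentration, post-compound challenge · Compound dosing – 3 µM, single point · Timing – 140 s kinetic read after compound, 140 s after agonist · Detection – Fluo-8 intracellular calcium dye fluorescence, real-time kinetic reads · Control set – DMSO and EC80 PEA controls · Repeats – n of 1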
GPR7 antagonist: antagonists of human GPR7 (neuropeptides B/W receptor 1). P48145. GPR7-expressing cells, fluorescence antagonist assay. inhibition, % at 4.4 µM. 1.1% of 290,000 active; in the data active means inhibition above about 16%, passing the limit was not always enough;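 further: cells stimulated with the agonist NPW; 0% = agonist with vehicle and 100% = vehicle without agonist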
Target sequence (P48145 whole entry, looked up): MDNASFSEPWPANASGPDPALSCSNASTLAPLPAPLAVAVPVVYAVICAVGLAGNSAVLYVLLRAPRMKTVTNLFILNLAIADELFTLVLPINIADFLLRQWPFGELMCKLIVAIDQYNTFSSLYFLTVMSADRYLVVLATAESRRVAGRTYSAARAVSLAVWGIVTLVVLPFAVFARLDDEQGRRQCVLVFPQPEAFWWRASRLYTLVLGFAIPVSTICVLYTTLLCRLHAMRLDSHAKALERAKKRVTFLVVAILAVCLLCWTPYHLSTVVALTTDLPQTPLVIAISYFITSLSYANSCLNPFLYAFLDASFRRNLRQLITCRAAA
TAAR1 agonist: agonists of human TAAR1; CHO RD-HGA16 TAAR1, Fluo-8 calcium fluorescence; vehicle wells 0%, saturating PEA agonist 100%; activation, % at 3 µM; 0.99% of 360,000 active; Q96RJ0;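 active means activation above the mean activation of all test compounds in the run plus 3 SD, cut at about 38% in these data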
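System: CHO-derived RD-HGA16 cells with stable Gα16 and human TAAR1 / Times: 17-24 h plating, Fluo-8 75 min 37 °C, 30 min RT / Technique: calcium-sensitive Fluo-8 signal, excitation 470-495, emission 515-575 nm / Measure: % activation relative to PEA EC100 response / Benchmarks: DMSO and PEA EC100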
DAGLB inhibitor: blocks human DAGLB lipase activity; HEK293T DAGLB membrane lysate, EnzChek fluorogenic substrate; inhibition, % at 5.17 µM; 0.059% of 340,000 active; AID 504411; in the data active means inhibition above about 34%;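 further: 0% = enzyme with vehicle and 100% = wells lacking enzyme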
nonsel antag count: nonselective antagonism, TAAR1 counter-screen | 77% of 2,400 active | shares compounds with TAAR1 antagonist | counterscreen cell line, calcium fluorescence, antagonist mode | inhibition, % at 3 µM; in the data active means inhibition above about 22%;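 further: CHO-Ga16 host cells stimulated with ATP at an EC80 level; 0% = agonist EC80 plus vehicle and 100% = vehicle without agonist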
TAAR1 antag conf: confirmation of human TAAR1 antagonists | shares compounds with TAAR1 antagonist | TAAR1-expressing cells, fluorescence antagonist read-out | inhibition, % at 3 µM | 40% of 2,400 active | AID 651785; in the data active means inhibition above about 49%;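 further: CHO-Ga16 host cells challenged with agonist PEA near its EC80; 0% = agonist at EC80 plus vehicle and 100% = vehicle with no agonist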
Ga16 nonsel ag: nonselective Ga16 agonism, counter-screen; shares compounds with TAAR1 antagonist; Ga16-expressing cells, calcium fluorescence, agonist counterscreen; activation, % at 3 µM; 18% of 2,400 active; in the data active means activation above about 12%;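 further: 0% = vehicle wells and 100% = saturating stimulus response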
TAAR1 ag counter: counter-screen for human TAAR1 antagonists: TAAR1 agonists; shares compounds with TAAR1 antagonist; hTAAR1 cell line, fluorescence activation, agonist mode; activation, % at 3 µM; 2% of 2,400 active; AID 651955; in the data active means activation above about 37%;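 further: CHO cells stably expressing TAAR1 with calcium dye readout; 0% = DMSO vehicle and 100% = full agonist response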
* = called active by the depositor; / = no result given. The list is not random: actives were taken first. Their share in the collection is about 4%.

SMILES | MPTP inh | TAAR1 antagonist | GPR7 antagonist | TAAR1 agonist | DAGLB inhibitor | nonsel antag count | TAAR1 antag conf | Ga16 nonsel ag | TAAR1 ag counter
O=C(NC1(C(F)(F)F)NC(=O)N(Cc2ccccc2)C1=O)c1cccs1 (centres undefined) | 3.1 | 3.8 | -2.9 | 3.8 | -2.3 | / | / | / | /
O=C(c1cc(-c2cccnc2)nc2ccccc12)N1CCN(S(=O)(=O)c2cccs2)CC1 | -1.0 | 51.4* | / | 17.4 | 0.0 | 21.8* | 33.6 | 6.3 | 5.5
O=C(NCC(=O)N(Cc1ccccc1)C(C(=O)NCC1CCCO1)c1ccccc1)c1ccco1 (centres undefined) | -0.5 | 53.4* | -12.8 | 18.9 | 0.7 | 19.6 | 45.5 | 10.2 | 9.6
O=C1ON=C(c2ccccc2)/C1=C/c1ccc(-c2ccccc2[N+](=O)[O-])o1 | 0.9 | 56.8* | -0.7 | 20.2 | 21.0 | 65.7* | 63.2* | 19.3* | 17.9
O=C(/C=C/c1ccccc1)Nc1cccc(C(=O)NCCc2ccccc2)c1 | 1.5 | 67.5* | / | 13.2 | -1.8 | 37.1* | 56.8* | 8.4 | 6.2
COc1ccc(OC)c(-c2cc(C(=O)N3CCN(c4ncccn4)CC3)c3ccccc3n2)c1 | -6.5 | 78.4* | -13.0 | 11.2 | -1.5 | 27.6* | 46.9 | 7.5 | 20.0
CC(C)(C)OC(=O)N1CCC(C(=O)Nc2cccc(C(=O)NCCCCc3ccccc3)c2)CC1 | 6.6 | 66.5* | / | 16.2 | -1.8 | 36.6* | 43.8 | 12.8* | 11.6
c1ccc(CCc2ccccc2-c2nc(-c3ccccn3)no2)cc1 | 13.2 | 50.6* | -13.3 | 18.5 | -7.0 | 12.2 | 31.4 | 8.8 | 16.3
c1ccc(N(c2ccccc2)c2nc(-n3ccnc3)nc(-n3ccnc3)n2)cc1 | 0.8 | 103.9* | 13.0 | 33.8 | -2.5 | 55.9* | 96.3* | 27.0* | 43.4*
N=c1sccn1CC(=O)N1N=C(c2ccc(Cl)cc2)CC1c1ccco1 (centres undefined) | 0.8 | 53.2* | 14.6 | 11.4 | 1.4 | 4.3 | 21.4 | 12.9* | 11.9
O=[N+]([O-])c1ccccc1-c1ccc(/C=N/n2cnnc2)o1 | -2.2 | 3.4 | 2.5 | 2.3 | 1.3 | / | / | / | /
O=C(NCCCCc1ccccc1)c1cccc(NC(=O)C2CCCCC2)c1 | 1.6 | 61.1* | / | 5.7 | -7.4 | 29.8* | 36.1 | 7.6 | 4.5
C[C@H](CO)NC(=O)c1nc[nH]c1C(=O)N[C@H](C)c1ccccc1 | -0.8 | -4.7 | / | 1.3 | -3.3 | / | / | / | /
O=C(CC1c2ccccc2C=C(c2ccsc2)N1c1ccc(-c2cccnc2)cc1)C1CC1 (centres undefined) | 0.6 | -22.1 | / | 1.9 | / | / | / | / | /
CC(C)=N/N=C1/NC(=O)C(c2ccccc2)S1 (centres undefined) | -1.1 | 54.9* | / | 33.6 | 3.2 | 7.0 | 0.4 | 6.6 | 7.8
O=C(NCc1ccccc1)C(c1ccccc1)N(C(=O)c1csnn1)c1ccccc1 (centres undefined) | -0.9 | 62.0* | 1.0 | 10.6 | 0.3 | 26.6* | 48.6* | 6.7 | 5.1
Cc1ccc(-c2cc(C(=O)N3CCN(c4ccc(O)cc4)CC3)c3ccccc3n2)cc1 | 1.9 | 64.7* | / | 14.2 | -6.7 | 34.8* | 43.3 | 9.9 | 8.3
CCN(CC)CCC(=O)N1C/C(=C/c2ccccc2)C(=O)/C(=C\c2ccccc2)C1 | -0.3 | 8.0 | / | 17.4 | -6.5 | / | / | / | /
CCN(CC)S(=O)(=O)c1cc(NC(=O)c2ccccc2OCc2c(C)noc2C)ccc1C | 0.5 | 63.6* | / | 2.9 | -3.4 | 24.3* | 44.0 | 2.6 | -1.8
CCOC(=O)C1=CCC(c2ccccc2C)N(S(=O)(=O)c2ccc(C)cc2)C1 (centres undefined) | -0.1 | 2.0 | / | 1.9 | / | / | / | / | /
C=C1[C@@H](C)CN[C@@H]1CCO | / | -9.2 | / | 9.6 | / | / | / | / | /
O=S1(=O)CC(N2CC=CC2)CN1Cc1ccccc1 (centres undefined) | 1.1 | -3.6 | / | 5.8 | / | / | / | / | /

Assay outcomes as filed in PubChem.
